In ChEMBL document CHEMBL4014346, “Lead Optimization Generates CYP11B1 Inhibitors of Pyridylmethyl Isoxazole Type with Improved Pharmacological Profile for the Treatment of Cushing's Disease” (J Med Chem, 2017):

Columns and labels:
[1] = Selectivity ratio of IC50 for human CYP11B2 expressed in hamster V79MZ cells to IC50 for human CYP11B1 expressed in hamster V79MZ cells
Method in brief: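 V79MZ cells expressing recombinant human CYP11B1 or CYP11B2, or rat CYP11B1, incubated with [1,2-³H]-11-deoxycorticosterone (100 nM) and inhibitor over a range of concentrations; ketoconazole as reference.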

[2] = Cmax in Sprague-Dawley rat at 28 mg/kg, po administered as single dose by HPLC-MS/MS analysis; format: ADME, organism-based; design: dose 28 mg/kg, route oral; conditions: in vivo
Method in brief: (§1)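 Female Sprague-Dawley rats (244–299 g), 2 animals, given one oral dose under 2% isoflurane as a freshly sonicated suspension in 0.5% porcine gelatin/5% mannitol in water. Tail-vein plasma precipitated with acetonitrile plus diphenhydramine internal standard, quantified by HPLC-MS/MS in duplicate. Noncompartmental analysis; Cmax and Tmax read directly from the concentration–time curve; F derived against iv dosing.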

[3] = Volume of distribution at steady state in Sprague-Dawley rat at 5 mg/kg, iv administered as single dose by HPLC-MS/MS analysis; format: ADME, organism-based; conditions: in vivo, read-out: Vdss
Method in brief: (§2)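 Female Sprague-Dawley rats (244–299 g), 2 animals; single iv dose in PEG300/ethanol/water (60/10/30), under 2% isoflurane anesthesia. Tail-vein blood taken into sodium citrate, plasma spun down, precipitated with acetonitrile containing diphenhydramine internal standard, analysed by HPLC-MS/MS with duplicate injections. Mean parameters from noncompartmental analysis.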

[4] = Tmax in Sprague-Dawley rat at 28 mg/kg, po administered as single dose by HPLC-MS/MS analysis; format: ADME, organism-based; conditions: in vivo; method in brief: as §1
[5] = AUC (0 to infinity) in Sprague-Dawley rat at 28 mg/kg, po administered as single dose by HPLC-MS/MS analysis; format: ADME, organism-based; design: dose 28 mg/kg, route oral, time infinity; conditions: in vivo
[6] = Oral bioavailability in Sprague-Dawley rat at 28 mg/kg administered as single dose by HPLC-MS/MS analysis; format: ADME, organism-based; conditions: in vivo; method in brief: as §1
[7] = AUC (0 to infinity) in Sprague-Dawley rat at 5 mg/kg, iv administered as single dose by HPLC-MS/MS analysis; format: ADME, organism-based; design: dose 5 mg/kg, route intravenous, time infinity; conditions: in vivo
[8] = Clearance in Sprague-Dawley rat at 5 mg/kg, iv administered as single dose by HPLC-MS/MS analysis; format: ADME, organism-based; conditions: in vivo; method in brief: as §2
Rattus norvegicus = assay: Time at which plasma concentration stays above in vitro rat CYP11B1 IC50 in Sprague-Dawley rat at 28 mg/kg, po administered as single dose; method in brief: as §1
[9] = Cmax in Sprague-Dawley rat at 5 mg/kg, iv administered as single dose by HPLC-MS/MS analysis; format: ADME, organism-based; design: dose 5 mg/kg, route intravenous; conditions: in vivo; method in brief: as §2
[10] = Half life in Sprague-Dawley rat at 5 mg/kg, iv administered as single dose by HPLC-MS/MS analysis; format: ADME, organism-based; conditions: in vivo; method in brief: as §2
Plasma = assay: Plasma concentration in Sprague-Dawley rat at 28 mg/kg, po administered as single dose by HPLC-MS/MS analysis; format: ADME, organism-based; conditions: in vivo; method in brief: as §1
[11] = Half life in Sprague-Dawley rat at 28 mg/kg, po administered as single dose by HPLC-MS/MS analysis; format: ADME, organism-based; conditions: in vivo; method in brief: as §1

| Compound | Ratio IC50 [1] | Cmax [2] [µM] | Vd [3] [L/kg] | Tmax [4] [h] | AUC(0-inf) [5] [ng·h/mL] | bioavailability [6] [%] | AUC(0-inf) [7] [ng·h/mL] | clearance [8] [mL/min/kg] | Time (Rattus norvegicus) | Cmax [9] [µM] | half-life [10] [h] | concentration (Plasma) [µM] | half-life [11] [h] |
| --- | --- | --- | --- | --- | --- | --- | --- | --- | --- | --- | --- | --- | --- |
| Cc1cncc(Cc2cc(-c3ccccc3)no2)c1 | 16 |  |  |  |  |  |  |  |  |  |  |  |  |
| COc1cncc(Cc2cc(-c3ccccc3)no2)c1 |  | 6.4 | 3.1 | 2.5 | 10200 | 50 | 3680 | 22.6 | <=7 hr | 27.8 | 4.8 | 4.11 | 3.3 |
